According to publication PMC6904438 (Biochemistry, 2019):

How the values were obtained:
[1] = molecular target: T1, zebrafish HDAC10 (Danio rerio, UniProt F1QCV2); test: fixed-point N-acetylputrescine hydrolysis assay; assay type: biochemical
T1 sequence (F1QCV2 1-675): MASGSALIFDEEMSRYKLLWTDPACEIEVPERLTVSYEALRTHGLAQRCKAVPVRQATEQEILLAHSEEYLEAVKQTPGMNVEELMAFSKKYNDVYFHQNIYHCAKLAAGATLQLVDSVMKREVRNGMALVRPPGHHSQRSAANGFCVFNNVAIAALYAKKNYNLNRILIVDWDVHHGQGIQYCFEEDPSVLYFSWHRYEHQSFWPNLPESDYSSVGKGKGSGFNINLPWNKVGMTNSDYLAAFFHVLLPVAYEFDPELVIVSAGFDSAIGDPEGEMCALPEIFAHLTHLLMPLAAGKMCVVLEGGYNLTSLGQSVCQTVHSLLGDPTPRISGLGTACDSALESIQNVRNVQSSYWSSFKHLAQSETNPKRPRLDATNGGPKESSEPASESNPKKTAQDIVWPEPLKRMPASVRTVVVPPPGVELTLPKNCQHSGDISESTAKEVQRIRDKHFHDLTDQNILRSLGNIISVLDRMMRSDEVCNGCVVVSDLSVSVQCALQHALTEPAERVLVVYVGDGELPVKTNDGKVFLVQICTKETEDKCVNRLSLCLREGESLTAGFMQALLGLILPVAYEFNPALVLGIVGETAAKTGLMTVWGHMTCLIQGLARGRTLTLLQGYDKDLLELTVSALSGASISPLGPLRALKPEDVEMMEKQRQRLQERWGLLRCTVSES
Summary of the method: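 N-acetylputrescine 800 μM added; quenched after 45–60 min with sodium bicarbonate plus dansyl chloride, 50 °C 1 h. Dansylated product quantified by LC-MS; IC50 from logistic nonlinear regression.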

[2] = stability in aqueous solution by mass spectrometry; assay type: physicochemical
[3] = ratio of IC50 values against zebrafish HDAC10

Row | SMILES | IC50 [1] | fold greater inhibitory potency than methylketone 2 or methoxymethylketone 3 [1, 3] | stability in aqueous solution [2] | fold difference in potencies between inhibitors 7 and 6 [1, 3]
1 | NCCCNCCCCCC(=O)C(F)(F)F [compound 1, 7-[(3-aminopropyl)amino]-1,1,1-trifluoroheptan-2-one] | 80 ± 10 nM | at least 29 fold |  | 
2 | CC(=O)CCCCCNCCCN [compound 2, 7-[(3-aminopropyl)amino]heptan-2-one] | 2300 ± 200 nM |  |  | 
3 | COCC(=O)CCCCCNCCCN [compound 3, 7-[(3-aminopropyl)amino]-1-methoxyheptan-2-one] | 35000 ± 100 nM |  |  | 
4 | NCCCNCCCCCB(O)O [compound 4, 5-[(3-aminopropyl)amino]pentylboronic acid] | 400000 ± 70000 nM |  |  | 
5 | NCCCNCCCCCS [compound 6, 5-[(3-aminopropyl)amino]pentane-1-thiol] | 370 ± 20 nM |  | susceptible to oxidation and begins to forms a disulfide in aqueous solution | 
6 | CC(=O)SCCCCCNCCCN [compound 7, S-{5-[(3-aminopropyl)amino]pentyl} thioacetate] | 30 ± 10 nM |  | stable in aqueous solution | 12 fold
